Apaf-1 inh – human Apaf-1 inhibition; O14727; reconstituted apoptosome caspase-3 activity, DEVD-Rh110 fluorescence; inhibition, % at 20 µM; 0.71% of 330,000 active; AID 489030; active means inhibition of at least 40% at 20 µM;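 further: plate controls were DMSO wells for no effect and DEVD-CHO caspase inhibitor wells for full effect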
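System: reconstituted apoptosome with Apaf-1, cytochrome c, caspase-9, procaspase-3, dATP; Signal: Rh110 fluorescence intensity; Schedule: 30 min compound preincubation, 50 min activation, room temperature; Reagent: cytochrome c trigger plus (Z-DEVD)2-Rh110 caspase-3 substrate.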
TDP2 inh – blocks human TDP2 phosphodiesterase activity; recombinant TDP2, T5PNP hydrolysis, p-nitrophenol absorbance 415 nm; 0.34% of 370,000 active; inhibition, % at 12.8 µM;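 active means inhibition above the mean of all tested compounds plus 3 SD, set per campaign, cut at about 25% in these data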;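 further: 0% = DMSO with enzyme and 100% = buffer with substrate but no TDP2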
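Test system: Human TDP2 enzyme | Reagent: 5 mM T5PNP | Compound dosing: 12.8 µM single point, 1% DMSO | Incubation: Enzyme reaction with compound for 2 h at 37 °C | Technique: p-Nitrophenol epi absorbance | Read-out: % inhibition relative to enzyme-containing and enzyme-free wells | Benchmarks: High control without enzyme, low control DMSO plus TDP2 | Replicates: Singlicate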
CTSL1 counter – blocks F. hepatica cathepsin L1 in PFM18AAP counter-screen. inhibition, % at 5.96 µM. AID 1906. 0.49% of 300,000 active. recombinant F. hepatica cathepsin L1, Z-Leu-Arg-MCA fluorescence;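 active means inhibition above the mean of all tested compounds plus 3 SD, set per screening campaign, cut at about 17% in these data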;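 further: 0% = plate median of test compound wells and 100% = 1 µM Z-Phe-Ala-diazomethylketone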
PAD4 inh – inhibitors of human PAD4; Q9UM07; recombinant PAD4, RCA probe fluorescence polarization; inhibition, % at 6.36 µM; 0.41% of 330,000 active; AID 485272;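 active means percent inhibition above a cutoff equal to the mean of all tested compounds plus 3 SD, cut at about 15% in these data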;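 further: 0% = PAD4 with RCA probe and DMSO and 100% = probe without PAD4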
GSTO1 counter – counter-screen for RBBP9 inhibitors: inhibitors of human GSTO1; inhibition, % at 5.96 µM; AID 1974; recombinant GSTO1, activity-based probe fluorescence polarization; 1.1% of 300,000 active;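 active means inhibition above the campaign mean inhibition plus 3 SD, cut at about 35% in these data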;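 further: 0% = GSTO1-1 with DMSO and 100% = wells lacking GSTO1-1 enzyme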
TDP2 confirm – confirmation of human TDP2 inhibitors. shares compounds with TDP2 inh. recombinant human TDP2, absorbance read-out. inhibition, % at 12.8 µM. 22% of 1,100 active. AID 743263; in the data active means inhibition above about 25%;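 further: 0% = vehicle with enzyme and 100% = no enzyme buffer only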
The depositor's hits bear a star; · = not tested or not shown. A selection: hits, their analogues and other compounds. The true share with any hit is near 1.8%.

SMILES	Apaf-1 inh	TDP2 inh	CTSL1 counter	PAD4 inh	GSTO1 counter	TDP2 confirm
C/C(=N\NC(=O)c1ccncc1)c1c(O)n(Cc2ccccc2)c(=O)[nH]c1=O	6.8	-13.5	1.4	-7.5	-4.2	·
CN1CCN(c2ccc([N+](=O)[O-])c3no[n+]([O-])c23)CC1	·	24.6*	17.5*	-10.2	46.7*	26.4*
CC12CC1(C)C(=O)N(c1cc(Cl)cc(Cl)c1)C2=O (centres undefined)	·	-7.8	·	·	·	·
O=[N+]([O-])c1ccc(N(CCO)CCO)c2c1no[n+]2[O-]	·	8.0	·	·	·	·
COC(=O)C1=C(c2ccc(Cl)c(C(F)(F)F)c2)C[C@@H]2CC[C@H]1N2C	7.6	10.9	·	-1.8	·	·
O=c1c2ccccc2nc(/C=C/c2ccccc2O)n1-c1ccccc1O	-0.8	30.1*	-1.4	-7.4	-23.0	3.7
C=CC1CN2CCC1CC2C(OC(C)=O)c1ccnc2ccc(OC)cc12 (centres undefined)	-9.3	13.9	-3.1	-2.9	-10.9	·
C/C(=N\NC(=O)c1ccccc1O)c1c(O)n(Cc2ccccc2)c(=O)[nH]c1=O	-1.1	27.9*	-2.7	-3.0	23.4	4.2
O=c1c2ccccc2nc(/C=C/c2ccccc2F)n1-c1ccccc1O	13.1	3.2	-2.2	3.7	-7.1	·
